Compound activity: PubChem, Sanford-Burnham Center for Chemical Genomics
Compounds with a hit are over-represented: about 1.7% of the library has one in this group of screens.
Scp1 inh: Scp-1 phosphatase inhibitors, primary screen, biochemical, colorimetric, uHTS; Recombinant Scp1, phosphopeptide, malachite green phosphate absorbance; inhibition, % at 20 µM; 340,000 tested, 0.88% active;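 active means inhibition above about 50% at 20 µM, limit read from the data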
Target sequence (Q9GZU7 76-261 limits assumed): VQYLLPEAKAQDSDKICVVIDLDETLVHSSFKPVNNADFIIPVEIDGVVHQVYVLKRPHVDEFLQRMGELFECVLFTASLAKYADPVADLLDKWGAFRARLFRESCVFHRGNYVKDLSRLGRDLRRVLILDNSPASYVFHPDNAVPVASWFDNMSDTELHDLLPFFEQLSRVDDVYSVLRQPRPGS
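Incubation: 45 min enzyme reaction at room temperature / System: truncated SCP-1 phosphatase (76-261aa) / Reagent: Phospho 17-mer peptide substrate / Buffer or medium: Acidic Tris acetate buffer with magnesium and detergent / Signal: absorbance at 630 nm / Doses: one concentration, 20 µM, with 1.0% DMSO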
LMPTP inh: LMPTP phosphatase inhibitors, primary screen, biochemical, fluorescence intensity, uHTS | 360,000 tested, 0.22% active | recombinant LMPTP-A, OMFP fluorogenic substrate | inhibition, % at 20 µM;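 active means compounds that cut the enzyme signal by at least half of the control window in the single-dose screen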
Target sequence (P24666 whole entry, looked up): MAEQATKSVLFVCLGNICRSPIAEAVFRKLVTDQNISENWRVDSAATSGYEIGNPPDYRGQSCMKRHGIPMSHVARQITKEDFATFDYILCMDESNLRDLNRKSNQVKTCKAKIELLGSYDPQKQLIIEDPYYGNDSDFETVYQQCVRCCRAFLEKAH
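Buffer or medium: Bis-Tris pH 6.0, DTT, detergent; Assay system: LMPTP-A enzyme; Quantity: 0.625 nM enzyme; Detection: endpoint fluorescence intensity; Times: 50 min dark incubation at room temperature; Controls: substrate-only low control, DMSO enzyme-plus-substrate high control; Doses: single 20 µM dose; Read-out: percent inhibition versus substrate-only and uninhibited controls; Reagent: 400 µM OMFP.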
DNMT1 inh: human DNMT1 methyltransferase inhibitors, primary screen, biochemical, molecular beacon, fluorescence, HinP1I cleavage, uHTS. 360,000 tested, 0.83% active. inhibition (reported as % activation of signal), % at 10 µM. DNA (cytosine-5)-methyltransferase 1 (Homo sapiens), P26358; in the data active means inhibition above about 50%
STEP block: STEP phosphatase inhibitors, primary screen, biochemical, fluorescence intensity, uHTS; Tyrosine-protein phosphatase non-receptor type 5 (Homo sapiens), P54829; recombinant STEP, OMFP fluorogenic substrate; inhibition, % at 20 µM; 360,000 tested, 0.25% active;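 active means inhibition at 20 µM, scaled per plate between control wells, above about 37%, limit read from the data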
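Test system: STEP tyrosine phosphatase / Reagent: OMFP at 25 µM / Doses: 20 µM, 1% DMSO / Read-out: percent inhibition scaled to no-enzyme and uninhibited-enzyme controls, plate-pattern corrected / Detection: FITC-channel fluorescence of OMFP product / Medium: Bis-Tris buffer pH 6.0, 2.5 mM DTT, 0.005% Tween 20 / Schedule: 20 min at room temperature, dark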
SUMO1-SIM PPI: modulators of SUMO1 protein-protein interactions, primary screen, biochemical, uHTS | Small ubiquitin-related modifier 1 (Homo sapiens), P63165 | SUMO1 binding to a labelled peptide, TR-FRET, 1 h | 360,000 tested, 0.33% active | inhibition, % at 20 µM; in the data active means inhibition above about 37%
Target sequence (P63165 whole entry, looked up): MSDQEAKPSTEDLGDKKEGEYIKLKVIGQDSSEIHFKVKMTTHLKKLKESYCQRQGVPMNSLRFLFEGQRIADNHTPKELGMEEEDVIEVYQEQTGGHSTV
Scp-1 conf: Scp-1 phosphatase inhibitors, retest, confirmation, biochemical, colorimetric, single concentration; recombinant SCP-1 catalytic domain, phosphate release, malachite green absorbance; inhibition, % at 20 µM; shares compounds with Scp1 inh; 2,500 tested, 61% active
Scp-1 MG ctr: colorimetric readout interference by compounds, confirmation, artefact control for Scp-1 inhibitor project, biochemical, single concentration; shares compounds with Scp1 inh; Colorimetric interference counterscreen, malachite green absorbance 630 nm; apparent inhibition (interference), % at 20 µM; 2,500 tested, under 10 active;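 further: compounds added after enzyme reaction finished so only phosphate colour detection is probed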
Scp-1 Tm shift: Scp-1 binding by thermal shift, confirmation, orthogonal assay for Scp-1 inhibitor project, biophysical, differential scanning fluorimetry | shares compounds with Scp1 inh | Recombinant SCP1, Sypro Orange thermal shift Tm | thermal shift relative to vanadate control, % at 40 µM | 1,500 tested, 25% active | AID 540329, 2011;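 active means substances whose mean melting-temperature shift, as a percentage of the reference inhibitor's shift, reaches about 5.3%, limit read from the data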
Large screens that a line does not name were inactive (follow-up assays come after a bar, where shown).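 How the source made its calls, unless noted: active means inhibition of at least 30% at 20 µM; inactive means the rest.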

Cc1nnc(N2C(=O)c3oc4ccccc4c(=O)c3C2c2ccco2)s1 (stereo not drawn)	Scp1 inh 60.0 | Scp-1 conf 42.4 | Scp-1 MG ctr inactive | Scp-1 Tm shift inactive
COc1ccc(-n2c(Cc3cccn3C)nnc2SCC(=O)NCc2ccc(F)cc2)cc1	Scp1 inh 90 | Scp-1 conf inactive | Scp-1 MG ctr inactive
CSc1n[nH]c(NCc2ccc(Cl)cc2)n1	none
Cc1oc2c(C)c3oc(=O)c(CC(=O)N[C@@H](CCCNC(N)=O)C(=O)O)c(C)c3cc2c1C	Scp1 inh 52 | Scp-1 conf 43 | Scp-1 MG ctr inactive | Scp-1 Tm shift inactive
O=C(CSc1n[nH]c(=O)[nH]c1=O)Nc1cccc(S(=O)(=O)N2CCOCC2)c1	none
COc1ccc(CCCc2nnc(SCC(=O)Nc3ccc(C)c(C)c3)o2)cc1	Scp1 inh 90 | Scp-1 conf inactive | Scp-1 MG ctr inactive
NS(=O)(=O)c1ccc(NC(=O)CSc2nnc(NC3CC3)s2)cc1	Scp1 inh 87 | Scp-1 conf 47 | Scp-1 MG ctr inactive | Scp-1 Tm shift inactive
CC(C)(C)C(=O)Nc1nnc(SCC(=O)Nc2nccs2)s1	none
Cn1c(NC(=O)Cc2cccc3ccccc23)cc(=O)n(C)c1=O	none | Scp-1 conf inactive | Scp-1 MG ctr inactive
C=CCn1cnc2c(c1=O)c1nc3ccccc3nc1n2/N=C/c1cccc(OC)c1OC	Scp1 inh 96.3 | Scp-1 conf 62.0 | Scp-1 MG ctr inactive | Scp-1 Tm shift inactive
Cc1cccc(C)c1OCCSc1nc2ccccc2n1CC(=O)O	none
O=C1NC(=S)S/C1=C1\Sc2ccccc2N1CCCS(=O)(=O)O	none
C=CCn1c(SCC(=O)NCC2CCCO2)nc2scc(-c3ccccc3)c2c1=O (stereo not drawn)	none
Cc1cc(Br)ccc1OCC(=O)NNC(=O)c1ccc(NC(=O)C2CC2)cc1	Scp1 inh 61 | Scp-1 conf inactive | Scp-1 MG ctr inactive
Cn1c(N)c(C(=O)CSc2n[nH]c(N)n2)c(=O)n(C)c1=O	none
O=C(Nc1cccc(NC(=O)C2CCCO2)c1)C1CCCO1 (stereo not drawn)	Scp1 inh 56.1 | Scp-1 conf inactive | Scp-1 MG ctr inactive
CSCCC(NC=O)C(=O)NC(C)C(=O)O (stereo not drawn)	none
C[n+]1ccccc1C1CCCC/C1=N\NC(N)=S (stereo not drawn)	Scp1 inh 112.6 | Scp-1 conf 99.7 | Scp-1 MG ctr inactive | Scp-1 Tm shift inactive
O=C(NCCc1ccccc1)C1CC(=O)N(CCc2ccccc2)C1 (stereo not drawn)	none | Scp-1 conf inactive | Scp-1 MG ctr inactive
CCOc1ccc(C(=O)Nc2cccc(-c3nc4cccnc4o3)c2)cc1Cl	Scp1 inh 83 | Scp-1 conf inactive | Scp-1 MG ctr inactive
O=C(O)COc1ccccc1/C=C1\SC(=S)N(/N=C/c2ccccc2O)C1=O	Scp1 inh 62.7 | Scp-1 conf 59.0 | Scp-1 MG ctr inactive | Scp-1 Tm shift 8.2
Cc1ccc(C(=O)NNC(=O)c2ccc3ccccc3c2O)cc1	Scp1 inh 75.0 | Scp-1 conf 56.3 | Scp-1 MG ctr inactive | Scp-1 Tm shift inactive
CCN(CCNC(=O)C1CC(=O)N(CCc2ccccc2)C1)c1ccccc1 (stereo not drawn)	none | Scp-1 conf inactive | Scp-1 MG ctr inactive
CC1CC(C)CN(C(=O)C2CCN(C(=O)Nc3ccccc3)CC2)C1 (stereo not drawn)	none
CCCCOC(=O)c1cc(-c2ccc(/C=N/n3cnnc3)o2)ccc1Cl	Scp1 inh 91.2 | Scp-1 conf inactive | Scp-1 MG ctr inactive
Cc1cccc(C)c1NC(=O)CN(C)C(=O)c1cccc(-n2cccc2)c1	Scp1 inh 67.6 | Scp-1 conf 46.1 | Scp-1 MG ctr inactive | Scp-1 Tm shift inactive
CC(=O)c1ccc(Nc2nc(C(N)CCc3ccccc3)cs2)cc1 (stereo not drawn)	none (no result: Scp1 inh)
CC(C(=O)N1CCCCC1)N1CCN(S(=O)(=O)c2ccc(Cl)cc2)CC1 (stereo not drawn)	Scp1 inh 97.1 | Scp-1 conf 78.2 | Scp-1 MG ctr inactive | Scp-1 Tm shift inactive
COc1cc(OC)cc(C(=O)/C=C2\Sc3ccccc3N2C)c1	none
O=S(=O)(Nn1cnnc1)c1ccc(F)cc1	none
CSc1n[nH]c(NCc2ccc(C)cc2)n1	Scp1 inh 55.1 | Scp-1 conf inactive | Scp-1 MG ctr inactive
Cc1ccc(C)c(OCCn2ccnc2)c1	Scp1 inh 59 | Scp-1 conf 39 | Scp-1 MG ctr inactive | Scp-1 Tm shift inactive
COc1ccc(C(=O)OCC(=O)NCc2ccco2)cc1OC	Scp1 inh 55.5 | Scp-1 conf 52.5 | Scp-1 MG ctr inactive | Scp-1 Tm shift inactive
Cc1cc(C)c(NC(=O)CN(C)S(=O)(=O)c2ccc3c(c2)n(C)c(=O)c(=O)n3C)c(C)c1	none | Scp-1 conf inactive | Scp-1 MG ctr inactive
O=C(Cn1ccc(NC(=O)OCc2ccccc2)nc1=O)NCc1ccc2[nH]ccc2c1	none | Scp-1 conf inactive | Scp-1 MG ctr inactive
O=C(O)c1ccc2c(c1)C(=O)/C(=C/c1ccccc1)C2=O	Scp1 inh 76 | Scp-1 conf 53 | Scp-1 MG ctr inactive | Scp-1 Tm shift 23
Cc1ccc(NC(=O)CSc2nc3[nH]ncc3c(=O)[nH]2)cc1Cl	Scp1 inh 58 | Scp-1 conf inactive | Scp-1 MG ctr inactive
Cc1cccc(/C=N/NC(=O)Cc2ccc(Cl)cc2)c1O	none
Cc1ccn2c(=O)nc(SCC(=O)NCc3ccccc3Cl)nc2c1	none | Scp-1 conf 57 | Scp-1 MG ctr inactive | Scp-1 Tm shift inactive
O=C1NC(=S)S/C1=C/c1ccc(OC(=O)c2ccco2)cc1	none
Cc1c(NC(=O)CC2NC(=O)NC2=O)c(=O)n(-c2ccccc2)n1C (stereo not drawn)	none (no result: Scp1 inh, LMPTP inh, DNMT1 inh, STEP block, SUMO1-SIM PPI) | Scp-1 conf inactive | Scp-1 MG ctr inactive
O=C(NNC(=O)c1cccs1)c1ccc(Cl)c(S(=O)(=O)N2CCCC2)c1	none
Cc1cc(N2CCN(C)CC2)nc(-c2ccccc2O)n1	none
